Laboratory results published in ChEMBL document CHEMBL3862030, “Identification of the minimum PAR4 inhibitor pharmacophore and optimization of a series of 2-methoxy-6-arylimidazo[2,1-b][1,3,4]thiadiazoles” (Bioorg Med Chem Lett, 2016).
pIC50: −log10 of the molar value. One block for each compound: values may come before it. Calls of active or inactive are those of the source. The rule behind the calls is not given here.

Tests used:
[1] = Lipophilicity, log P of the compound; assay type: physicochemical; conditions: octanol/water
[2] = Fraction unbound in human plasma at 5 uM after 4 hrs by equilibrium dialysis method; assay type: ADME, cell-free
[3] = Fraction unbound in rat plasma at 5 uM after 4 hrs by equilibrium dialysis method; assay type: ADME, cell-free
[4] = Intrinsic clearance in human liver microsomes at 1 uM preincubated for 5 mins followed by NADPH addition measured after 3 to 45 mins by LC/MS/MS analysis; assay type: ADME; conditions: read-out: CLH
[5] = Intrinsic clearance in rat liver microsomes at 1 uM preincubated for 5 mins followed by NADPH addition measured after 3 to 45 mins by LC/MS/MS analysis; assay type: ADME; conditions: read-out: CLH
[6] = system: Platelet; test: Antiplatelet activity in human platelets assessed as inhibition of gamma thrombin-induced aggregation at 316 nM to 3.16 uM preincubated for 20 mins followed by gamma thrombin addition measured for 10 mins by aggregometer; assay type: functional, cell-based
Method in brief: (§1)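 Aggregation was monitored for 10 min, with final % aggregation taken at that point. Data are means±SEM of at least three independent experiments, compared to controls by paired t-test.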

[7] = system: Platelet; test: Antiplatelet activity in human platelets assessed as inhibition of activating peptide-induced aggregation at 100 to 316 nM preincubated for 20 mins followed by activating peptide addition measured for 10 mins by aggregometer; assay type: functional, cell-based; conditions: 316 nM to 1 uM, in the assay text read “316 nM to 1 uM” for “100 to 316 nM”; method in brief: as §1
[8] = target: T1, Proteinase-activated receptor 4 (Homo sapiens) (UniProt Q96RI0); conditions: 31.6 to 316 nM
T1 sequence (whole entry): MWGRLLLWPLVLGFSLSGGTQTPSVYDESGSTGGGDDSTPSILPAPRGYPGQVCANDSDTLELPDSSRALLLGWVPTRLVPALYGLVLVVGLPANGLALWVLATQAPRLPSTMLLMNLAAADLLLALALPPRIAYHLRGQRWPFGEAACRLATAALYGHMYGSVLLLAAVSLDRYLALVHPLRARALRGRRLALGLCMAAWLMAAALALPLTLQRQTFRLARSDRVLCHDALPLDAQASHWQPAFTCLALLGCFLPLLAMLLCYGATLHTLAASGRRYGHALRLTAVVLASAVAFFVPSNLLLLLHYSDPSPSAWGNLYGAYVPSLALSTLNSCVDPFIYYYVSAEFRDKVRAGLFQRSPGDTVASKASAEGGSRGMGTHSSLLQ

[9] = target: T2, Proteinase-activated receptor 4 (Homo sapiens, UniProt Q96RI0); test: Antagonist activity at PAR4 in human platelets assessed as inhibition of activating peptide-induced PAC1 binding response preincubated for 20 mins followed by agonist addition for 20 mins by FITC-based flow cytometric analysis
T2 sequence (Q96RI0 whole entry): T1 sequence (whole entry)
Method in brief: (§2)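 Human platelets were activated with 200 μM PAR4-AP. The read-outs were PAC-1 binding and P-selectin exposure, measured by flow cytometry.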

[10] = Fraction unbound in human plasma; assay type: ADME, cell-free
[11] = Fraction unbound in rat plasma; assay type: ADME, cell-free
[12] = target: T2, Proteinase-activated receptor 4; test: Antagonist activity at PAR4 (unknown origin) assessed as inhibition of activating peptide-induced receptor activation
[13] = target: T2, Proteinase-activated receptor 4; test: Antagonist activity at PAR4 (unknown origin) assessed as inhibition of gamma-thrombin-induced receptor activation
[14] = system: Platelet; test: Antiplatelet activity in human platelets assessed as inhibition of activating peptide-induced aggregation at 316 to 1000 nM preincubated for 20 mins followed by activating peptide addition measured for 10 mins by aggregometer; assay type: functional, cell-based; method in brief: as §1
[15] = target: T1, Proteinase-activated receptor 4 (Homo sapiens); conditions: 31.6 to 1000 nM
[16] = target: T2, Proteinase-activated receptor 4; test: Antagonist activity at PAR4 in human platelets assessed as inhibition of gamma-thrombin-induced PAC1 binding response preincubated for 20 mins followed by agonist addition for 20 mins by FITC-based flow cytometric analysis
Method in brief: (§3)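 Human platelets were stimulated with γ-thrombin at 100 nM. Activation was read by flow cytometry as PAC-1 binding and P-selectin surface expression.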

[17] = target: T2, Proteinase-activated receptor 4; test: Antagonist activity at PAR4 in human platelets assessed as inhibition of activating peptide-induced P-selectin activation; method in brief: as §2
[18] = target: T2, Proteinase-activated receptor 4; test: Antagonist activity at PAR4 in human platelets assessed as inhibition of gamma-thrombin-induced P-selectin activation; method in brief: as §3
[19] = target: T3, Proteinase-activated receptor 1 (Homo sapiens, UniProt P25116); test: Antagonist activity at PAR1 in human platelets assessed as inhibition of activating peptide-induced PAC1 binding response
T3 sequence (P25116 whole entry): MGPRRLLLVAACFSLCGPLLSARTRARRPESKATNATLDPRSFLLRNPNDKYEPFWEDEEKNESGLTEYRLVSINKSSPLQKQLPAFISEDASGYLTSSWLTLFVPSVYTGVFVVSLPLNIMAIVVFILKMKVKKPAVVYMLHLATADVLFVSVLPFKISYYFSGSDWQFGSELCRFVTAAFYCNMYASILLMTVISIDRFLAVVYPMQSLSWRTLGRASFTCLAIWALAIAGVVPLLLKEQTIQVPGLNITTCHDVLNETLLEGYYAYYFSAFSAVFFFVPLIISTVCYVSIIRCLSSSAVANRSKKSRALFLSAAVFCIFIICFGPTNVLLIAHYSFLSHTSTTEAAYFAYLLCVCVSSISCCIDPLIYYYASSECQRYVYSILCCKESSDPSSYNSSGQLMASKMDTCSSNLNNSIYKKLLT

[20] = target: T3, Proteinase-activated receptor 1; test: Antagonist activity at PAR1 in human platelets assessed as inhibition of activating peptide-induced P-selectin activation
[21] = target: T1, Proteinase-activated receptor 4 (Homo sapiens); test: Ratio of IC50 for PAR4 in human platelets assessed as inhibition of gamma-thrombin-induced PAC1 binding response to IC50 for PAR4 in human platelets assessed as inhibition of activating peptide-induced PAC1 binding response
[22] = system: Platelet; test: Antiplatelet activity in human platelets assessed as inhibition of gamma thrombin-induced aggregation at 10 uM preincubated for 20 mins followed by gamma thrombin addition measured for 10 mins by aggregometer; assay type: functional, cell-based; method in brief: as §1

logP [1]: > 4
Fu [2]: 0.006 to 0.014
Fu [3]: 0.006 to 0.014
CLint scaled at 1 µM [4]: 13.6 to 19.9 mL/min/kg
CLint scaled at 1 µM [5]: 46.3 to 58.3 mL/min/kg
inhibition [8]: Active
SMILES: COc1nn2cc(-c3ccc(C(F)(F)F)cc3)nc2s1
inhibition [6]: Active
inhibition [7]: Active

pIC50 [9]: < 5.00
SMILES: COc1nn2cc(-c3cccc([N+](=O)[O-])c3)nc2s1

pIC50 [9]: 6.03
SMILES: COc1nn2cc(-c3ccc(C#N)cc3)nc2s1

pIC50 [9]: 6.23
SMILES: COc1ccc(-c2cn3nc(OC)sc3n2)cc1

fraction unbound [10]: < 0.001
fraction unbound [11]: < 0.001
SMILES: COc1cc(OCc2csc(-c3ccccc3)n2)c2cc(-c3cn4nc(OC)sc4n3)oc2c1

pIC50 [12]: 8.77
pIC50 [13]: 7.23
SMILES: COc1nn2cc(-c3cc4ccccc4o3)nc2s1

logP [1]: > 4
Fu [2]: 0.006 to 0.014
Fu [3]: 0.006 to 0.014
CLint scaled at 1 µM [4]: 13.6 to 19.9 mL/min/kg
CLint scaled at 1 µM [5]: 46.3 to 58.3 mL/min/kg
inhibition [8]: Active
SMILES: COc1nn2cc(-c3ccc(OC(F)(F)F)cc3)nc2s1
inhibition [6]: Active
inhibition [7]: Active

pIC50 [9]: 6.17
SMILES: COc1nn2cc(-c3cccc(F)c3)nc2s1

pIC50 [9]: 6.36
SMILES: COc1nn2cc(-c3ccccc3Cl)nc2s1

logP [1]: > 4
Fu [2]: 0.006 to 0.014
Fu [3]: 0.006 to 0.014
CLint scaled at 1 µM [4]: 13.6 to 19.9 mL/min/kg
CLint scaled at 1 µM [5]: 46.3 to 58.3 mL/min/kg
inhibition [15]: Active
SMILES: COc1nn2cc(-c3ccc(Cl)cc3)nc2s1
inhibition [14]: Active
inhibition [6]: Active

pIC50 [9]: 7.14
pIC50 [16]: < 5.00
SMILES: COc1nn2cc(-c3cccc(Cl)c3)nc2s1

pIC50 [9]: < 5.00
SMILES: COc1nn2cc(-c3ccc(O)cc3)nc2s1

pIC50 [9]: 6.12
SMILES: COc1nn2cc(-c3ccccc3)nc2s1

pIC50 [16]: 5.25
SMILES: COc1nn2cc(-c3cc(C(F)(F)F)cc(C(F)(F)F)c3)nc2s1

pIC50 [9]: 5.32
SMILES: COc1nn2cc(-c3ccccc3[N+](=O)[O-])nc2s1

pIC50 [9]: < 5.00
SMILES: CNc1nn2cc(-c3c(F)cccc3F)nc2s1

pIC50 [9]: 7.24
SMILES: COc1nn2cc(-c3ccc(C)cc3)nc2s1

pIC50 [9]: 7.68 to 7.70
pIC50 [16]: 6.00
pIC50 [17]: 7.70
pIC50 [18]: 6.00
pIC50 [19]: < 5.00
pIC50 [20]: < 5.00
Ratio IC50 [21]: 50
SMILES: COc1nn2cc(-c3cc4cc(OC(F)(F)F)ccc4n3C)nc2s1
inhibition [14]: Active
inhibition [22]: Active

pIC50 [16]: 5.60
SMILES: COc1nn2cc(-c3ccc(OC(F)F)cc3)nc2s1

pIC50 [9]: 5.92
SMILES: COc1nn2cc(-c3ccc(S(C)(=O)=O)cc3)nc2s1

pIC50 [9]: 5.47
SMILES: CN(C)c1nn2cc(-c3c(F)cccc3F)nc2s1
